The list is not random: actives were taken first. Their share in the collection is about 3.1%.
pPAFAH inh – pPAFAH enzyme inhibitors, primary screen, biochemical, fluorescence polarization, human; Platelet-activating factor acetylhydrolase (Homo sapiens), Q13093; recombinant pPAFAH, FP-rhodamine probe fluorescence polarization; inhibition, % at 3.39 µM; 1.5% of 330,000 active; AID 463082, 2010;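 active = inhibition above the mean inhibition across the screen plus 3 SD, cut at about 25% in these data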;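 note: inhibitors block binding of the rhodamine activity-based probe so polarization drops; 0% = enzyme with DMSO and 100% = wells lacking pPAFAH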
PAFAH2 inh – PAFAH2 enzyme inhibitors, primary screen, biochemical, fluorescence polarization, human; inhibition, % at 3.39 µM; 0.99% of 340,000 active; recombinant PAFAH2, FP-rhodamine activity probe;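 active = inhibition above the mean over all tested compounds plus 3 SD, cut at about 30% in these data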;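 note: inhibitors block probe labeling of enzyme so polarization drops; 0% = enzyme with DMSO and 100% = wells lacking PAFAH2 protein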
PAFAH1B3 FP inh – PAFAH1B3 enzyme inhibitors, primary screen, biochemical, fluorescence polarization, human | Platelet-activating factor acetylhydrolase IB subunit alpha1 (Homo sapiens), Q15102 | recombinant PAFAH1B3, FP-rhodamine probe | inhibition, % at 3.39 µM | 0.28% of 340,000 active;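 active = inhibition above the screen-wide average of all tested compounds plus 3 SD, cut at about 25% in these data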;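 note: 0% = enzyme with DMSO only and 100% = wells lacking PAFAH1B3 protein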
Apaf1 inhib – inhibitors of human Apaf-1 apoptosome, primary screen, biochemical, DEVD-Rh110 fluorescence, uHTS | Apoptotic protease-activating factor 1 (Homo sapiens), O14727 | reconstituted apoptosome caspase-3 activity | inhibition, % at 20 µM | 0.71% of 330,000 active; active = inhibition of at least 40% at 20 µM;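 note: plate controls were DMSO wells for no effect and DEVD-CHO caspase inhibitor wells for full effect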
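Material: biochemical Apaf-1 apoptosome reconstitution. Medium: Hepes buffer, pH 7.5. Also added: cytochrome c activation, bis-DEVD rhodamine 110 substrate. Timing: 30 min compound preincubation, 50 min activation, room temperature. Measured by: rhodamine 110 fluorescence at Ex 480/Em 540 nm.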
PAFAH1B2 FP inh – PAFAH1B2 enzyme inhibitors, primary screen, biochemical, fluorescence polarization, human; recombinant PAFAH1B2, FP-rhodamine activity probe; Platelet-activating factor acetylhydrolase IB subunit alpha2 (Homo sapiens), P68402; AID 492953, 2010; 1.2% of 340,000 active; inhibition, % at 3.39 µM;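 active = inhibition above the mean of all tested compounds plus 3 SD, cut at about 24% in these data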;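 note: 0% = enzyme with DMSO and 100% = wells lacking PAFAH1B2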
* marks the source's active call; other numbers are inactive results; nt = no result given.

SMILES	pPAFAH inh	PAFAH2 inh	PAFAH1B3 FP inh	Apaf1 inhib	PAFAH1B2 FP inh
CC1(C)C(=O)CCC2C1=CCC1C2CCC2(C)C(O)CCC12 (stereo not drawn)	nt	3	13	nt	3
O=C1NC(=O)N(CCNc2ncc(C(F)(F)F)cc2Cl)C(=O)C1Cc1ccc(Cl)cc1 (stereo not drawn)	7	2	13	5	29*
O=C1CN=C(c2ccccc2)c2ccccc2N1	5	3	3	-2	9
C=C1[C@@H](OC(C)=O)[C@]23C[C@@H]1[C@@H](OC(C)=O)CC2[C@]12C4C[C@H]3[C@H]1N(CC)C[C@]4(C)CC[C@@H]2O (stereo partly drawn)	4	-6	0	-7	-4
CCOc1ccc(-n2c(O)c(C=Nc3ccc(N4CCOCC4)cc3)c(=O)[nH]c2=O)cc1	2	-7	-1	-1	3
O=S(=O)(c1ccc(Cl)cc1)c1ccc(Cl)cc1	-2	4	10	12	66*
CCCCn1c(=O)c(C(=O)Nc2ccsc2C(=O)OC)c(O)c2ccccc21	0	-7	7	-3	1
Cn1cc(C(=O)OCC(=O)NC2CCCCC2)c2ccccc21	33*	72*	3	-3	5
COC(=O)C1=C(c2cc3ccccc3s2)C[C@@H]2CC[C@H]1N2C	1	5	-8	2	3
N#CC1c2ccccc2-n2nncc2CN1Cc1cc(Cl)cc(Cl)c1 (stereo not drawn)	nt	-1	1	nt	2
CC(=O)N1Cc2cnnn2-c2ccccc2C1C#N (stereo not drawn)	nt	1	8	nt	2
CC(C)CCNC(=O)c1c(N)n(CC2CCCO2)c2nc3ccccc3nc12 (stereo not drawn)	10	5	6	91*	1
C=CC[C@@H](CC/C=C/C=C/CC/C=C\[C@@H]1CSC([C@@H]2C[C@@H]2C)=N1)OC	4	2	0	1	1
COc1cccc2c1C(=O)c1c(O)c3c(c(O)c1C2=O)CC(O)(C(C)=NO)CC3OC1CC(N)C(O)C(C)O1 (stereo not drawn)	nt	42*	30*	nt	45*
O=S(=O)(NC1CCCC1)OCC(Cl)(Cl)Cl	10	8	-4	-5	9
CCc1cc2c(s1)NC(=O)CN=C2c1cccs1	33*	2	5	-10	-1
O=c1[nH]c(=S)n(Cc2ccc(F)cc2)c(O)c1C=NCCCn1ccnc1	3	-16	-2	-10	30*
CC(C)(C)C(=O)C(Oc1ccc(Cl)cc1)n1cncn1 (stereo not drawn)	nt	0	4	nt	6
O=C(c1ccco1)c1cn(Cc2ccccc2)c2ccccc12	30*	3	-2	22	-5
O=C1NC(=O)N(Cc2ccco2)C(=O)/C1=C/c1cccn1CCOc1ccccc1Cl	26*	28	6	5	15
O=C(N/N=C/c1c(O)n(Cc2ccc(F)cc2)c(=S)[nH]c1=O)c1ccncc1	16	-7	-9	1	42*
Cn1cc(C(=O)N2CCCCC2)c2ccccc21	1	-5	-1	8	1
O=C1NC(=O)C(=Cc2ccc(SC3CCCCC3)o2)C(=O)N1	12	45*	13	10	88*
C[C@]12CCC3C(CC[C@H]4C[C@@H](O)CC[C@]34C)C1C[C@H](Br)[C@@H]2O (stereo partly drawn)	-1	nt	nt	5	nt
CC1=C(O)C(=O)C=C2C1=CC=C1C2(C)CCC2(C)C3CC(C)(C(=O)O)CCC3(C)CCC12C (stereo not drawn)	nt	12	-2	nt	2
Cn1cccc1/C=C1/C(=O)NC(=O)N(Cc2ccccc2)C1=O	2	13	6	10	6
COC(=O)C1=C(c2cccc(OCc3ccccc3)c2)C[C@@H]2CC[C@H]1N2C(=O)NCCCc1ccccc1	30*	-13	-8	18	4
CCN(CC)C(=O)c1ccc2c(c1)C1C=CCC1C(C(=O)O)N2 (stereo not drawn)	nt	40*	40*	33	20
CC1(C)C2([N+](=O)[O-])CN3CN(C2)CC1([N+](=O)[O-])C3	-4	-5	0	3	-1
Fc1ccc(C(OCCN2CCN(CCCc3ccccc3)CC2)c2ccc(F)cc2)cc1	5	4	10	56*	1

Screening data from PubChem BioAssay.
